The labels stand for the following.
B1: tRNA (parent)
chain: GUUCCGUUGGCGUAAUGGUAACGCGUCUCCCUCCUAAGGAGAAGACUGCGGGUUCGAGUCCCGUACGGAACG

Fewer inactive variants are shown than the library holds.

This note sets out measurements from the RNAGym collection of RNA variant scans (doi:10.1126/science.aae0568).

The variants in the data set derive from B1. Put plainly: yeast fitness relative to wild type (ratio to wild type); higher = fitter; tRNA-Arg(CCU), competitive growth, 37 C, YPD. The method, boiled down:
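Variants of the tRNA-Arg(CCU) gene were chemically synthesised with a 3% per-site mutation rate across 69 sites and placed at the native genomic locus in Saccharomyces cerevisiae. Six parallel replicates of the pooled strains were competed in YPD at 37°C for 24 hours, and gene amplicons from the start and end populations were read by 100-nucleotide paired-end sequencing. Darwinian fitness relative to wild type was derived from changes in genotype frequencies. Genotypes required ≥ 100 starting reads, and estimates < 0.5 were set to 0.5.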
For the variant C4G A21G A45U C49U U64A, the yeast fitness was found to be 0.556. With C4A U7A A14G G17C A36G C61U, the yeast fitness is ≤ 0.5.

In the case of C4A G23A U28A A57G, the yeast fitness was ≤ 0.5. The figure for C4A U8A G12C U19C C30U U47A A65U is ≤ 0.5; for C4G A20U G41A A57C it is ≤ 0.5; for C4A G17A C61A it is 0.534. The same measure for C4G A20G A43G: 0.502. The same measure for C4A G6A G52C A57C G63C: 0.537; for C4G A21C C30A G51A: 0.747; for C4A G9C C11G A45C A57G: 0.526.

With C4A G52C C66U, the yeast fitness was ≤ 0.5. The same measure for C4G A15G G23A C34G G68A: ≤ 0.5; for C4A G9A C22A C27G U53A A65G: ≤ 0.5; for C4G A14G U26C A36G A37C G51C: ≤ 0.5. The figure for C4A U8C U19A C27U G38C C55U is ≤ 0.5; for C4A U26G G44C G58A U59C G68C it is ≤ 0.5. For C4G A14C C22U U47C, the yeast fitness is ≤ 0.5. The same measure for C4A U7C A45C C61G: ≤ 0.5. The same measure for C4A G17A C62U: 0.556; for C4A U16A A43C: ≤ 0.5.

C4A G17A G41A A57C: the yeast fitness is ≤ 0.5. The same measure for C4G A14C G25C U54A C66G: ≤ 0.5. The figure for C4A G18C C29A C31A A57G is ≤ 0.5; for C4G A21C C49A A65G it is ≤ 0.5; for C4A U7C A36G G41A C49A G67U it is ≤ 0.5. On to C4A G12A U16A G51A U54A, for which the yeast fitness worked out at 0.542. Take C4A G23C C61A C62U C66U: the yeast fitness is ≤ 0.5. For the variant C4G A14U C60A, the yeast fitness is 0.553.

Consider C4A G23A C29U C34G G38C, for which the yeast fitness is ≤ 0.5. Regarding C4A G44A C46U U53C C62U, the yeast fitness is ≤ 0.5. Regarding C4A G9A U16A A40G C46U C62G A69U, the yeast fitness is ≤ 0.5. The figure for C4A G23C A65G is 0.569; for C4G A20U it is 0.659; for C4G A20C it is 0.8.

Take C4G A20G: the yeast fitness was found to be 0.966.

Consider C4A U13A G18A G52A C55G, for which the yeast fitness was ≤ 0.5. For the variant C4A G9C C11G C33G A37C A45C, the yeast fitness is ≤ 0.5.

As for C4A U19C U35C, the yeast fitness stood at 0.685. The figure for C4G A20U A57U C62U is ≤ 0.5.

With C4G A14C A42G, the yeast fitness was ≤ 0.5. The same measure for C4A G6A C33U U53C: ≤ 0.5. The figure for C4A U19G C31G A45C C46G is 0.555. As for C4G A20C C30A C31G C34A A37G C49A A57C G63A, the yeast fitness is ≤ 0.5. The same measure for C4A G6A C11A C22U C29U C55A: ≤ 0.5; for C4A G9A C22A C27G G56A: ≤ 0.5; for C4A U59C: 0.944. The same measure for C4A U59A: 0.664; for C4A G6A: 0.706; for C4A G6C: 0.703. Consider C4A G18C C61U, for which the yeast fitness was ≤ 0.5.

On to C4A G52C, for which the yeast fitness turned out to be 0.661. The same measure for C4A U16G C22U G23U A42C G50C G63C G68C: 0.604; for C4A G9C C11G: ≤ 0.5; for C4A G23A C31G A40C: 0.52. The figure for C4A G63U is 0.624; for C4A G63A it is 0.938. For C4G A15C U28C C55G A57U, the yeast fitness is ≤ 0.5. C4A G6A A45U G58A A65G: the yeast fitness is ≤ 0.5. The same measure for C4A G12A A42G: ≤ 0.5; for C4A G18C C29A C31A C66U: ≤ 0.5; for C4A G50A A70G: 0.57.

Consider C4A U35C U64G, for which the yeast fitness is ≤ 0.5. The same measure for C4A U32C A43C: 0.57; for C4G A15U A37U: 0.541.

Turning to C4G A14G A37U G38A A70U, the yeast fitness was found to be 0.628. The figure for C4A G23A C31G A40C G48C C66A is ≤ 0.5; for C4A G6A A14G A65G it is ≤ 0.5. Regarding C4A U8A C24U C55U G68C, the yeast fitness is ≤ 0.5.

C4A G44A C49U U54G C66U A70C: the yeast fitness is 0.503. The same measure for C4A G17C G23C A45C A70G: ≤ 0.5; for C4A U19A A69C: 0.602. The same measure for C4A U47A C61U: 0.545; for C4G A14G U26C A36G A37C: ≤ 0.5. The same measure for C4G A20G G39A A45C: ≤ 0.5; for C4A U64G: 0.641; for C4A U64C: 0.923. As for C4A U28A C30A C49G A70C, the yeast fitness is ≤ 0.5.

As for C4G A15U C29A G48A A65U, the yeast fitness is 0.53. The figure for C4A U7G G12C C29A C30U C34U C61U C66A is ≤ 0.5; for C4A U47G it is 0.686. As to C4A U47A, the yeast fitness is 0.857.

On to C4A G17C C31G A37C, for which the yeast fitness came to 0.748. The same measure for C4A G17C G56A: ≤ 0.5; for C4A U7C C27U U53A: ≤ 0.5.
